In general, pIC50 refers to −log10 of the IC50, conventionally taken in molar units.

For 32 molecules, IC50 and inhibition results are on record in ChEMBL document CHEMBL2311465, “Synthesis of novel naphthoquinone aliphatic amides and esters and their anticancer evaluation” (Eur J Med Chem, 2013).

pIC50: −log10 of the molar value. The source made the active and inactive calls. The rule behind the calls is not given here.

Test [1] deals with KB. Briefly: Cytotoxicity against human KB cells after 3 days by resazurin microplate assay. Format: functional, cell-based. The following applies: 72 h. The method in brief: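 KB cells (ATCC CCL-17) harvested in log phase and diluted to 7 × 10^4 cells/mL, then added to samples diluted in 0.5% DMSO. Incubated 3 days at 37 °C, 5% CO2, then resazurin added and plates held 4 h at 37 °C. Fluorescence read at ex 530/em 590 nm. IC50 fitted from 6 two-fold serial concentrations; six replicate experiments.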
(The colour change of resazurin is a common sign of viable cells or microbes.)

Test [2] relates to Vero. As to the kind of experiment: Cytotoxicity against african geen monkey Vero cells after 4 days by GFP reporter assay. It is filed as cell-based, Chlorocebus sabaeus. The following applies: for pIC50: Chlorocebus sabaeus, Vero, 96 h, read-out: IC50; for IC50: vero. The method in brief: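 Vero cells (GFP-expressing, grown with geneticin at 37 °C, 5% CO2) added to test compounds diluted in 0.5% DMSO and incubated 4 days at 37 °C, 5% CO2. Bottom-read fluorescence at ex 485/em 535 nm; day-0 background subtracted from the day-4 signal. Typical values from six replicate experiments.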

The target of test [3] is DNA topoisomerase 2-alpha (Homo sapiens) (UniProt P11388). As to the kind of experiment: Inhibition of human topoisomerase 2-alpha-mediated decatenation of kinetoplast DNA at 5 uM after 1 hr by agarose gel electrophoretic analysis. The method in brief:
(§1)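 kDNA (60 ng) incubated with 2 units of human TopoIIα, with or without compound, for 1 h at 37 °C. Buffer: 50 mM Tris-Cl pH 8.0, 150 mM NaCl, 10 mM MgCl2, 0.5 mM dithiothreitol, 2 mM ATP. Decatenation judged by presence or absence of enzyme activity.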

Test [4] has the same target. Briefly: Inhibition of human topoisomerase 2-alpha-mediated decatenation of kinetoplast DNA at 50 uM after 1 hr by agarose gel electrophoretic analysis. A digest of the protocol:
as §1

The target is the same in test [5]. As to the kind of experiment: Inhibition of human topoisomerase 2-alpha-mediated decatenation of kinetoplast DNA at 10 to 20 uM after 1 hr by agarose gel electrophoretic analysis. A digest of the protocol: as §1

DNA topoisomerase 2-alpha (Homo sapiens), sequence (P11388 whole entry): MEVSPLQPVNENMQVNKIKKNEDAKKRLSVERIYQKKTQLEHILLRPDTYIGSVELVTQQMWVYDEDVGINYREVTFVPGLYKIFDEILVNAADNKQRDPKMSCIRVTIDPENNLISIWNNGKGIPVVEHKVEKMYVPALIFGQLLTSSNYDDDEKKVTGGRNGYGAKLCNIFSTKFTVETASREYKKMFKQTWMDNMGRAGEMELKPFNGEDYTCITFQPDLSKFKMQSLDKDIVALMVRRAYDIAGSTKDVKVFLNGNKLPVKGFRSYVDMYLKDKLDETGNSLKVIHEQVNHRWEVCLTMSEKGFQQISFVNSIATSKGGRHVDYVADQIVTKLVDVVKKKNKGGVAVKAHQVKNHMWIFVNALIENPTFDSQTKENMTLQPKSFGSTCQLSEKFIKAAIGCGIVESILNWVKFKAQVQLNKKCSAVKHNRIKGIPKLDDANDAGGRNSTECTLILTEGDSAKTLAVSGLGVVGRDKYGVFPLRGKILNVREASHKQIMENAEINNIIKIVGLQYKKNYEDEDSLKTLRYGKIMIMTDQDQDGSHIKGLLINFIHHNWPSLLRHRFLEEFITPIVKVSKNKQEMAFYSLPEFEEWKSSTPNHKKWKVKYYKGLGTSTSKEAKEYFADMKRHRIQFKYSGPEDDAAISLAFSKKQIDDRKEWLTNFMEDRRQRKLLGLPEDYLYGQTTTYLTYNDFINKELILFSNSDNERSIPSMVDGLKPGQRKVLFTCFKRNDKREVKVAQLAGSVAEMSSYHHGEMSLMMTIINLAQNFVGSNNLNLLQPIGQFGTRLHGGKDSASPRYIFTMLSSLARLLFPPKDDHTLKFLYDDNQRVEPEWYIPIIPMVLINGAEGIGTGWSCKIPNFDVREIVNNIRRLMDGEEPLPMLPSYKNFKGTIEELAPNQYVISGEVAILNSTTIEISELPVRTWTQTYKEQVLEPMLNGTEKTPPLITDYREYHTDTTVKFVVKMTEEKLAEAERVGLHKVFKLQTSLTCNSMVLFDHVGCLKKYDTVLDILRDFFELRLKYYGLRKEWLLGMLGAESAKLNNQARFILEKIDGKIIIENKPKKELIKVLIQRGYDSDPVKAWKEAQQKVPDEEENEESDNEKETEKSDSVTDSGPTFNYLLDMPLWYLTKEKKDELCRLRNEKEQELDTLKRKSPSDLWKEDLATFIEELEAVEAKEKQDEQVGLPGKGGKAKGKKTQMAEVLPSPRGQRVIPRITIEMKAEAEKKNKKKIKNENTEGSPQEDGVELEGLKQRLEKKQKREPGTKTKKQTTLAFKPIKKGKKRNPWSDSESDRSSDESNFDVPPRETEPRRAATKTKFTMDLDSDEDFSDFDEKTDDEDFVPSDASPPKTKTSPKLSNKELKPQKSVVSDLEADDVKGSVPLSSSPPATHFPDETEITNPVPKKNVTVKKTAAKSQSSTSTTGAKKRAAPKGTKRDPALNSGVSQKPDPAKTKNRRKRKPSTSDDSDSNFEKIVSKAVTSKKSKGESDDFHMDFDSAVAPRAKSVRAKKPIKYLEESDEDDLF

For the molecule `CCCCCCCCCCCCCC(=O)OCC(C)(C)CC1=C(O)C(=O)c2ccccc2C1=O`, in test [1], the pIC50 is 4.29.

In the case of `CCCCCCC(=O)NCC(C)(C)CC1=C(O)C(=O)c2ccccc2C1=O`, the pIC50 in test [2] was 4.61; in test [1], 4.55.

On to `CCCCCCCCCCCCCCCC(=O)NCC(C)(C)CC1=C(O)C(=O)c2ccccc2C1=O`, for which, in test [3], the inhibition result was “inactive”. For the same molecule, the pIC50 was 5.25 in test [2] and 5.29 in test [1]. For the same molecule, the inhibition result in test [4] and in test [5] was “Active” each time.

For the molecule `COc1cccc2c1C(=O)c1c(O)c3c(c(O)c1C2=O)C[C@@](O)(C(=O)CO)C[C@@H]3O[C@H]1C[C@H](N)[C@H](O)[C@H](C)O1` [DOXORUBICIN], the negative-log IC50 (pIC50) in test [1] is 6.02.

For `CCCCCCCCCC(=O)NCC(C)(C)CC1=C(O)C(=O)c2ccccc2C1=O`, the pIC50 in test [2] is 4.82; in test [1], 4.73.

With `CCCC(=O)OCC(C)(C)CC1=C(O)C(=O)c2ccccc2C1=O`, in test [1], the pIC50 is 4.37.

For the molecule `CCCCCCCCCCC(=O)NCC(C)(C)CC1=C(O)C(=O)c2ccccc2C1=O`, the pIC50 in test [2] is 4.83; in test [1], 4.75.

On to `CCCC(C)C(=O)NCC(C)(C)CC1=C(O)C(=O)c2ccccc2C1=O` (configuration not stated), for which the negative-log IC50 (pIC50) in test [2] is 4.32; in test [1], 4.33. The inhibition entry in test [4] was “Active”.

Consider `CC(C)C(=O)OCC(C)(C)CC1=C(O)C(=O)c2ccccc2C1=O`, for which the negative logarithm of the IC50 (pIC50) in test [1] is 4.84.

`CCC(=O)OCC(C)(C)CC1=C(O)C(=O)c2ccccc2C1=O`: the pIC50 in test [1] was 4.07.

Take `CCCCCCCCCCCCCCCCCC(=O)NCC(C)(C)CC1=C(O)C(=O)c2ccccc2C1=O`: the pIC50 in test [2] is 5.24; in test [1], 5.20.

Take `CCCCCCCCC(=O)OCC(C)(C)CC1=C(O)C(=O)c2ccccc2C1=O`: the negative logarithm of the IC50 (pIC50) in test [1] is 4.41.

In the case of `CCCC(C)C(=O)OCC(C)(C)CC1=C(O)C(=O)c2ccccc2C1=O` (configuration not stated), the inhibition result in test [4] was “Active”. This molecule also gave a pIC50 in test [1] of 5.75.

With `CCCCCCC(C)C(=O)NCC(C)(C)CC1=C(O)C(=O)c2ccccc2C1=O` (configuration not stated), the pIC50 in test [2] is 4.81; in test [1], 4.62.

With `CCCCCC(=O)OCC(C)(C)CC1=C(O)C(=O)c2ccccc2C1=O`, the pIC50 in test [1] is 4.39.

Take `CCCCCCCCC(=O)NCC(C)(C)CC1=C(O)C(=O)c2ccccc2C1=O`: the pIC50 in test [2] is 4.78; in test [1], 4.71.

On to `CCCCCCCCCCCCCCCCCC(=O)OCC(C)(C)CC1=C(O)C(=O)c2ccccc2C1=O`, for which, in test [1], the negative-log IC50 (pIC50) was 4.12.

As to `CCCCC(=O)OCC(C)(C)CC1=C(O)C(=O)c2ccccc2C1=O`, the negative logarithm of the IC50 (pIC50) in test [1] was 4.56.

Consider `CCCCCCCCCCCC(=O)NCC(C)(C)CC1=C(O)C(=O)c2ccccc2C1=O`, for which the pIC50 is 4.86 in test [2] and 4.89 in test [1].

Take `CC(C)C(=O)NCC(C)(C)CC1=C(O)C(=O)c2ccccc2C1=O`: the IC50 result in test [2] was “Non-toxic”. The same molecule had a pIC50 in test [1] of 4.02.

As for `CCC(C)C(=O)NCC(C)(C)CC1=C(O)C(=O)c2ccccc2C1=O` (configuration not stated), the IC50 result in test [2] is reported as “Non-toxic”. This molecule also had a pIC50 in test [1] of 3.99.

With `CCCCCCCCCCC(=O)OCC(C)(C)CC1=C(O)C(=O)c2ccccc2C1=O`, the negative logarithm of the IC50 (pIC50) in test [1] is 4.26.

Regarding `CCCCCCCCCCCCCCCC(=O)OCC(C)(C)CC1=C(O)C(=O)c2ccccc2C1=O`, the inhibition result in test [4] is “Active”. The molecule further had a pIC50 in test [1] of 4.57.

Molecule `CCCCCCCCCC(=O)OCC(C)(C)CC1=C(O)C(=O)c2ccccc2C1=O` had a pIC50 in test [1] of 4.26.

As to `CCCCCC(=O)NCC(C)(C)CC1=C(O)C(=O)c2ccccc2C1=O`, the pIC50 is 4.33 in test [2] and 4.40 in test [1].

As to `CCCCCCCC(=O)NCC(C)(C)CC1=C(O)C(=O)c2ccccc2C1=O`, the pIC50 in test [2] is 4.73; in test [1] it was 4.61.

In test [1], `CCCCCCC(C)C(=O)OCC(C)(C)CC1=C(O)C(=O)c2ccccc2C1=O` (configuration not stated) had a negative logarithm of the IC50 (pIC50) of 4.78.

With `CCCCCCCC(=O)OCC(C)(C)CC1=C(O)C(=O)c2ccccc2C1=O`, the pIC50 in test [1] is 4.42.

`CCCCCCCCCCCC(=O)OCC(C)(C)CC1=C(O)C(=O)c2ccccc2C1=O` showed a negative-log IC50 (pIC50) in test [1] of 4.45.

In turn, `CCC(C)C(=O)OCC(C)(C)CC1=C(O)C(=O)c2ccccc2C1=O` (configuration not stated) gave a negative-log IC50 (pIC50) in test [1] of 5.33.

On to `CCCCCCCCCCCCCC(=O)NCC(C)(C)CC1=C(O)C(=O)c2ccccc2C1=O`, for which the figures for the pIC50 in test [2] and in test [1] were 5.01 and 4.60, respectively.

On to `CCCCCCC(=O)OCC(C)(C)CC1=C(O)C(=O)c2ccccc2C1=O`, for which the negative logarithm of the IC50 (pIC50) in test [1] was 4.84.
